From ChEMBL document CHEMBL1955790, “One pot synthesis and anticancer activity of dimeric phloroglucinols” (Bioorg Med Chem Lett, 2012) come the findings set out here.

Each structure is given as a SMILES string. Where only a bound is given, the exact number is not on record here.

In experiment [1] the test system is ACHN. The experiment can be described thus: Growth inhibition of human ACHN cells at 10 uM after 48 hrs by WST-8 assay. The class given is functional. The settings on record: read-out: GI. An outline of the steps: (§1)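 ATCC cells kept in DMEM with 10% FBS and antibiotics at 37 °C, 5% CO2. Seeded 5×10^3/well, incubated overnight, then treated with compound for 48 h against a DMSO vehicle control (≤0.1%). CCK-8 (WST-8) reduction by live-cell dehydrogenases read at 450 nm (corrected 650 nm) after 4 h at 37 °C. Viable cells expressed as % of the DMSO control.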

In experiment [2] the test system is PANC-1. The experiment is described as follows: Growth inhibition of human PANC1 cells at 10 uM after 48 hrs by WST-8 assay. The experiment is classed as functional. The following applies: PANC-1, 48 h, read-out: GI. An outline of the steps:
as §1

Experiment [3] relates to Calu-1. The experiment is described as follows: Growth inhibition of human Calu1 cells at 10 uM after 48 hrs by WST-8 assay. The class given is functional. The following applies: Calu-1, 48 h, read-out: GI. An outline of the steps: as §1
The test system of experiment [4] is NCI-H460. The experiment can be described thus: Growth inhibition of human NCI-H460 cells at 10 uM after 48 hrs by WST-8 assay. The class given is functional. The settings on record: NCI-H460, 48 h, read-out: GI. A digest of the protocol: as §1
The subject of experiment [5] is HCT-116. The experiment can be described thus: Growth inhibition of human HCT116 cells at 10 uM after 48 hrs by WST-8 assay. The class given is functional. The following applies: HCT-116, 48 h, read-out: GI. An outline of the steps: as §1
In experiment [6] the test system is Calu-1. The experiment can be described thus: Cytotoxicity against human Calu1 cells after 48 hrs by WST-8 assay. The class given is functional, cell-based. The following applies: Calu-1, 48 h. An outline of the steps:
(§2)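 ATCC cells kept in DMEM with 10% FBS, penicillin/streptomycin at 37 °C, 5% CO2. Seeded 5×10^3/well and left overnight, then exposed to a range of concentrations with DMSO vehicle (≤0.1%) as control. After 48 h, CCK-8 (WST-8) was added for 4 h at 37 °C and A450 read, corrected to 650 nm. Viability is % of DMSO control. IC50 was taken from log cytotoxicity curves.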

The test system of experiment [7] is NCI-H460. The experiment is described as follows: Cytotoxicity against human NCI-H460 cells after 48 hrs by WST-8 assay. The settings on record: NCI-H460, 48 h. The experiment is classed as functional, cell-based. An outline of the steps:
as §2

Experiment [8] concerns HCT-116. The experiment is described as follows: Cytotoxicity against human HCT116 cells after 48 hrs by WST-8 assay. The settings on record: HCT-116, 48 h. The class given is functional, cell-based. A digest of the protocol:
as §2

The test system of experiment [9] is MCF-10A. The experiment can be described thus: Cytotoxicity against human MCF10A cells after 48 hrs by WST-8 assay. The class given is cell-based. A digest of the protocol:
as §2

Experiment [10] concerns ACHN. The experiment is described as follows: Cytotoxicity against human ACHN cells after 48 hrs by WST-8 assay. The experiment is classed as functional, cell-based. An outline of the steps:
as §2

In experiment [11] the test system is PANC-1. The experiment is described as follows: Cytotoxicity against human PANC1 cells after 48 hrs by WST-8 assay. The experiment is classed as functional, cell-based. The following applies: PANC-1, 48 h. A digest of the protocol: as §2

Consider `CC(=O)c1c(O)c(C(C)=O)c(O)c(C(C)c2c(O)c(C(C)=O)c(O)c(C(C)=O)c2O)c1O`, for which the inhibition of growth at 10 µM in experiment [1] was 19%; in [2], 0%; in [3], 38%; in experiment [4] it was 0%; in [5], 3%.
On to `CC(C)CC(=O)c1c(O)c(C(=O)CC(C)C)c(O)c(C(C)c2c(O)c(C(=O)CC(C)C)c(O)c(C(=O)CC(C)C)c2O)c1O`, for which the inhibition of growth at 10 µM came out at 11% in [1]; 0% in [2]; 12% in experiment [3]; 12% in experiment [4]; 25% in experiment [5].
For `CCC(c1c(O)c(C(=O)CC(C)C)c(O)c(C(=O)CC(C)C)c1O)c1c(O)c(C(=O)CC(C)C)c(O)c(C(=O)CC(C)C)c1O`, the inhibition of growth at 10 µM in experiment [1] worked out at 0%; in experiment [2] it was 0%; in experiment [3] it was 10%; in experiment [4], 10%; in experiment [5], 22%.
`CC(C)CC(=O)c1c(O)c(C(=O)CC(C)C)c(O)c(C(c2c(O)c(C(=O)CC(C)C)c(O)c(C(=O)CC(C)C)c2O)C2CCCCC2)c1O`: the inhibition of growth at 10 µM in experiment [1] was found to be 14%; in experiment [2], 0%; in [3] it was 18%; in experiment [4] it was 29%; in experiment [5], 0%.
Regarding `CC(=O)c1c(O)c(C(C)=O)c(O)c(C(c2ccccc2)c2c(O)c(C(C)=O)c(O)c(C(C)=O)c2O)c1O`, the inhibition of growth at 10 µM in experiment [1] worked out at 29%; in experiment [2], 0%; in [3] it was 47%; in experiment [4] it was 29%; in experiment [5], 0%.
For the compound `CC(=O)c1c(O)c(C(C)=O)c(O)c(C(c2ccccn2)c2c(O)c(C(C)=O)c(O)c(C(C)=O)c2O)c1O`, the inhibition of growth at 10 µM was found to be 12% in [1]; 0% in [2]; 24% in [3]; 0% in experiment [4]; 11% in [5].
Regarding `CC(C)CC(=O)c1c(O)c(C(=O)CC(C)C)c(O)c(C(c2cc3ccccc3o2)c2c(O)c(C(=O)CC(C)C)c(O)c(C(=O)CC(C)C)c2O)c1O`, the inhibition of growth at 10 µM in experiment [1] turned out to be 7%; in experiment [2] it was 0%; in experiment [3], 56%; in experiment [4], 37%; in experiment [5], 20%.
The like results for `CC(C)CC(=O)c1c(O)c(C(=O)CC(C)C)c(O)c(C(c2ccc3c(c2)Cc2ccccc2-3)c2c(O)c(C(=O)CC(C)C)c(O)c(C(=O)CC(C)C)c2O)c1O` were, in that order, 17%, 18%, 0%, 15% and 0%.
As to `CC(C)CC(=O)c1c(O)c(C(=O)CC(C)C)c(O)c(C(c2ncc[nH]2)c2c(O)c(C(=O)CC(C)C)c(O)c(C(=O)CC(C)C)c2O)c1O`, the inhibition of growth at 10 µM came out at 0% in experiment [1]; 0% in experiment [2]; 11% in [3]; 15% in experiment [4]; 0% in experiment [5].
Consider `CC(C)CC(=O)c1c(O)c(C(=O)CC(C)C)c(O)c(C(c2c(O)c(C(=O)CC(C)C)c(O)c(C(=O)CC(C)C)c2O)c2cccc3ccccc23)c1O`, for which the inhibition of growth at 10 µM was found to be 6% in [1]; 17% in experiment [2]; 15% in experiment [3]; 26% in experiment [4]; 0% in experiment [5].
As for `CC(C)CC(=O)c1c(O)c(C=O)c(O)c(C(c2ccncc2)c2c(O)c(C=O)c(O)c(C(=O)CC(C)C)c2O)c1O`, the inhibition of growth at 10 µM in experiment [1] was determined as 21%; in experiment [2] it was 5%; in experiment [3] it was 17%; in [4], 0%; in experiment [5], 0%.
Turning to `CC(C)CC(=O)c1c(O)c(C=O)c(O)c(C(c2ncc[nH]2)c2c(O)c(C=O)c(O)c(C(=O)CC(C)C)c2O)c1O`, the inhibition of growth at 10 µM worked out at 38% in [1]; 0% in experiment [2]; 0% in [3]; 22% in experiment [4]; 18% in experiment [5].
`CC(C)CC(=O)c1c(O)c(C=O)c(O)c(C(c2cc3ccccc3o2)c2c(O)c(C=O)c(O)c(C(=O)CC(C)C)c2O)c1O`: the inhibition of growth at 10 µM in experiment [1] stood at 6%; in experiment [2], 0%; in experiment [3], 2%; in [4] it was 5%; in experiment [5], 11%.
Consider `CC(C)CC(=O)c1c(O)c(C=O)c(O)c(C(c2ccc(C(F)(F)F)cc2C(F)(F)F)c2c(O)c(C=O)c(O)c(C(=O)CC(C)C)c2O)c1O`, for which the inhibition of growth at 10 µM in [1] came to 0%; in [2], 0%; in experiment [3] it was 6%; in experiment [4], 5%; in experiment [5] it was 14%.
Regarding `CC(C)CC(=O)c1c(O)c(C=O)c(O)c(C(c2ccc(OCc3ccccc3)cc2)c2c(O)c(C=O)c(O)c(C(=O)CC(C)C)c2O)c1O`, the inhibition of growth at 10 µM in experiment [1] was found to be 44%; in experiment [2] it was 6%; in experiment [3], 30%; in [4] it was 49%; in [5], 48%.
With `CC(C)CC(=O)c1c(O)c(C=O)c(O)c(C(c2ccc(-c3ccccc3)cc2)c2c(O)c(C=O)c(O)c(C(=O)CC(C)C)c2O)c1O`, the inhibition of growth at 10 µM in [1] came out at 0%; in experiment [2] it was 0%; in experiment [3], 0%; in experiment [4], 28%; in experiment [5] it was 5%.
As to `CC(C)CC(=O)c1c(O)cc(O)c(C=O)c1O`, the IC50 was 9.1 µM in experiment [6]; 9.4 µM in experiment [7]; 9.7 µM in [8]; greater than 27.3 µM in [9]; 8.9 µM in [10]; 8.5 µM in experiment [11]. The inhibition of growth at 10 µM in [1] was 52%; in experiment [2], 50%; in experiment [3], 59%; in [4], 58%; in [5], 57%.
In the case of `CC(=O)c1c(O)cc(O)c(C(C)=O)c1O`, the inhibition of growth at 10 µM was 44% in experiment [1]; 0% in experiment [2]; 0% in experiment [3]; 25% in experiment [4]; 0% in experiment [5].
`CC(C)CC(=O)c1c(O)cc(O)c(C(=O)CC(C)C)c1O`: the inhibition of growth at 10 µM in experiment [1] turned out to be 30%; in experiment [2] it was 0%; in experiment [3], 0%; in [4] it was 46%; in experiment [5] it was 55%.
`CC(C)CC(=O)c1c(O)c(Cc2c(O)c(C(=O)CC(C)C)c(O)c(C(=O)CC(C)C)c2O)c(O)c(C(=O)CC(C)C)c1O`: the inhibition of growth at 10 µM in [1] is 35%; in experiment [2] it was 0%; in experiment [3] it was 7%; in [4] it was 3%; in experiment [5], 1%.
Regarding `CC(=O)c1c(O)c(Cc2c(O)c(C(C)=O)c(O)c(C(C)=O)c2O)c(O)c(C(C)=O)c1O`, the inhibition of growth at 10 µM in experiment [1] worked out at 46%; in experiment [2] it was 22%; in experiment [3] it was 39%; in experiment [4] it was 0%; in experiment [5], 8%.
The like results for `CC(C)C(=O)c1c(O)c(Cc2c(O)c(C(=O)C(C)C)c(O)c(C(=O)C(C)C)c2O)c(O)c(C(=O)C(C)C)c1O` were, in that order, 30%, 12%, 16%, 25% and 6%.
In the same order, the values of `CC(C)CC(=O)c1c(O)c(C=O)c(O)c(Cc2c(O)c(C=O)c(O)c(C(=O)CC(C)C)c2O)c1O` are 35%, 15%, 29%, 0% and 9%.
In the case of `CC(C)C(=O)c1c(O)cc(O)c(C(=O)C(C)C)c1O`, the inhibition of growth at 10 µM in experiment [1] is 33%; in [2] it was 0%; in experiment [3], 15%; in experiment [4] it was 22%; in experiment [5] it was 0%.
